According to ChEMBL document CHEMBL1144930, “A short synthesis and biological evaluation of potent and nontoxic antimalarial bridged bicyclic beta-sulfonyl-endoperoxides” (J Med Chem, 2003):
Several values for one entry are separate records, joined by “and”; a condition that tells them apart may be missing. Identical values can stand only once. Activity calls are given as the source filed them. The calls are words filed in the database; no cut-off is given here.

Experiments:
[1] = In vitro antimalarial activity against chloroquine-sensitive NF54 strain of Plasmodium falciparum; type: functional
In short: (§1)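 Run in quadruplicate with fitted concentration-response curves (R2 ≥0.985). Artemisinin was run as a concurrent control.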

Mus musculus [2] = assay: In vivo antimalarial activity in mice (Mus musculus) against chloroquine-sensitive Plasmodium berghei N after oral administration; type: functional
[3] = In vitro antimalarial activity against chloroquine-sensitive NF54 strain of Plasmodium falciparum (Experiment 1); type: functional; in short: as §1
Mus musculus [4] = assay: In vivo antimalarial activity in mice (Mus musculus) against chloroquine-sensitive Plasmodium berghei N after subcutaneous administration; type: functional
Mus musculus [5] = assay: In vivo antimalarial activity in mice (Mus musculus) against chloroquine-resistant Plasmodium yoelii species. NS after subcutaneous administration; type: functional
[6] = In vitro antimalarial activity against chloroquine-sensitive NF54 strain of Plasmodium falciparum (Experiment 2); type: functional; in short: as §1
Mus musculus [7] = organism: Mus musculus; assay: Dose at which two mice demonstarted 100% survival and normal expected body weight gain after injecting with compound for 14 days; type: functional
In short: (§2)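 Male CD-1/ICR mice in groups of at least 4, given a single intramuscular injection into rear-limb muscle (at most 0.05 mL per site). Test articles were dissolved or suspended at 5% in sesame oil; a vehicle group was included. Doses ranged from 85 to about 400 mg/kg. Survival and body weight gain were followed for 14 days.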

Mus musculus [8] = assay: In vivo antimalarial activity in mice (Mus musculus) against chloroquine-resistant Plasmodium yoelii species. NS after subcutaneous administration; NA means Inactive at 30 mg/kg/day; type: functional, organism-based
Mus musculus [9] = assay: Number of mice survived in a group of 18 mice after injecting single intraperitoneal dose of 500 mg/kg (single dose of 250 mg/kg did not cause mice mortality); type: functional
In short: (§3)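 Male CD-1 mice in groups of 18 received a single intraperitoneal dose (250, 500 or 1000 mg/kg) of the reference. Survival was scored. Clinical signs such as ruffled fur, hypoactivity and hunched posture were also recorded.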

Mus musculus [10] = assay: Number of mice survived in a group of 18 mice after injecting single intraperitoneal dose of 1000 mg/kg (single dose of 250 mg/kg did not cause mice mortality); type: functional; in short: as §3
Mus musculus [11] = organism: Mus musculus; assay: Dose at which all the mice (from 4 groups) demonstarted 100% survival and normal expected body weight gain after injecting with compound for 14 days; type: functional; in short: as §2

CCOC(=O)C(=O)OC1(C)CCC2CC1OO[C@@]2(C)CS(=O)(=O)c1ccccc1 (stereo not given in full)
IC50 [1]: 170 nM

CC1=CCC2CC1OO[C@@]2(C)CSc1ccccc1 (stereo not given in full)
IC50 [1]: 940 nM

C=C1CCC2CC1OO[C@@]2(C)CS(=O)(=O)c1ccccc1 (stereo not given in full)
IC50 [1]: < 3220 nM

C[C@@H]1CC[C@H]2[C@@H](C)C(=O)O[C@@H]3O[C@@]4(C)CC[C@@H]1[C@]32OO4 [ARTEMISININ]
ED50 (Mus musculus [2]): 5 mg kg-1 5day-1 | ED90 (Mus musculus [2]): 14 mg kg-1 5day-1 | IC50 [3]: 8.7 nM | ED50 (Mus musculus [4]): 0.95 mg kg-1 5day-1 | ED90 (Mus musculus [4]): 2.5 mg kg-1 5day-1 | ED50 (Mus musculus [5]): 5.8 mg kg-1 5day-1 | ED90 (Mus musculus [5]): 10 mg kg-1 5day-1 | IC50 [6]: 8.9 nM

CC1(O)CCC2CC1OO[C@@]2(C)CS(=O)(=O)c1ccc(F)cc1 (stereo not given in full)
IC50 [1]: 49 nM

CC(=O)OC1(C)CCC2CC1OO[C@]2(C)CS(=O)(=O)c1ccccc1 (stereo in doubt; 45a)
IC50 [1]: 20 nM

CC(=O)OC1(C)CCC2CC1OO[C@@]2(C)CS(=O)(=O)c1ccccc1 (stereo in doubt; 45b)
IC50 [1]: 18 nM

CC1(O)CCC2CC1OO[C@]2(C)CS(=O)(=O)c1ccc(F)cc1 (stereo not given in full)
IC50 [1]: 52 nM

CCO[C@H]1O[C@@H]2O[C@@]3(C)CC[C@H]4[C@H](C)CC[C@@H]([C@H]1C)[C@@]24OO3 [ARTEMOTIL]
Dose (Mus musculus [7]): 360 mg/kg | ED50 (Mus musculus [4]): 0.9 mg kg-1 5day-1 | ED90 (Mus musculus [4]): 1.4 mg kg-1 5day-1

CC1(OC(=O)C(=O)N(Cc2ccccc2)Cc2ccccc2)CCC2CC1OO[C@@]2(C)CS(=O)(=O)c1ccccc1 (stereo not given in full)
IC50 [1]: 21 nM

CC1(O)CCC2CC1OO[C@@]2(C)CS(=O)(=O)c1ccccc1 (stereo in doubt; 23a) [listing 1 of 2 here]
ED50 (Mus musculus [4]): >30 mg kg-1 5day-1 | ED90 (Mus musculus [4]): >30 mg kg-1 5day-1 | IC50 [1]: 55 nM

CC1(O)CCC2CC1OO[C@]2(C)CSC(c1ccccc1)(c1ccccc1)c1ccccc1 (stereo not given in full)
IC50 [1]: 72 nM

CC1(OC(=O)COc2ccccc2)CCC2CC1OO[C@@]2(C)CS(=O)(=O)c1ccccc1 (stereo not given in full)
IC50 [1]: 37 nM

CC1(O)CCC2CC1OO[C@@]2(C)CS(=O)(=O)c1ccccc1 (stereo in doubt; 23a) [listing 2 of 2 here]
NA (Mus musculus [8]): Inactive at 30 mg/kg/day

CC(=O)OC1(C)CCC2CC1OO[C@@]2(C)CS(=O)(=O)c1ccccc1 (stereo in doubt; 45d)
IC50 [1]: 220 nM

CC1(OC/C=C/c2ccccc2)CCC2CC1OO[C@@]2(C)CS(=O)(=O)c1ccccc1 (stereo not given in full)
IC50 [1]: 32 nM

CO[C@H]1O[C@@H]2O[C@@]3(C)CC[C@H]4[C@H](C)CC[C@@H]([C@H]1C)[C@@]24OO3 [ARTEMETHER]
ED50 (Mus musculus [2]): 3.1 mg kg-1 5day-1 | ED90 (Mus musculus [2]): 5 mg kg-1 5day-1 | ED50 (Mus musculus [4]): 0.5 mg kg-1 5day-1 | ED90 (Mus musculus [4]): 1.1 mg kg-1 5day-1 | No. of mice survived (Mus musculus [9]): 10 | No. of mice survived (Mus musculus [10]): 4

CC1(OC(=O)C(=O)N(Cc2ccccc2)Cc2ccccc2)CCC2CC1OO[C@]2(C)CS(=O)(=O)c1ccccc1 (stereo not given in full)
IC50 [1]: 81 nM

C[C@@]12OC1CC1CC2OO[C@@]1(C)CS(=O)(=O)c1ccccc1 (stereo not given in full)
IC50 [1]: 92 nM

COc1ccc(COC2(C)CCC3CC2OO[C@@]3(C)CS(=O)(=O)c2ccccc2)cc1 (stereo not given in full)
ED50 (Mus musculus [4]): 1.3 mg kg-1 5day-1 | ED90 (Mus musculus [4]): 2.3 mg kg-1 5day-1 | ED50 (Mus musculus [5]): 4.8 mg kg-1 5day-1 | ED90 (Mus musculus [5]): 8.3 mg kg-1 5day-1 | IC50 [1]: 14 nM

CC(=O)OC1(C)CCC2CC1OO[C@]2(C)CS(=O)(=O)c1ccccc1 (stereo in doubt; 39b)
IC50 [1]: 17 nM

CC1(O)CCC2CC1OO[C@]2(C)CS(=O)(=O)c1ccccc1 (stereo in doubt; 23b)
IC50 [1]: 89 nM

CC(=O)CC(=O)OC1(C)CCC2CC1OO[C@@]2(C)CS(=O)(=O)c1ccccc1 (stereo not given in full)
IC50 [1]: 46 nM

CC1(OCc2ccccc2)CCC2CC1OO[C@]2(C)CS(=O)(=O)c1ccccc1 (stereo not given in full)
ED50 (Mus musculus [2]): 4.2 mg kg-1 5day-1 | ED90 (Mus musculus [2]): 23.5 mg kg-1 5day-1 | ED50 (Mus musculus [4]): 0.43 mg kg-1 5day-1 | ED90 (Mus musculus [4]): 1.3 mg kg-1 5day-1 | ED50 (Mus musculus [5]): 1 mg kg-1 5day-1 | ED90 (Mus musculus [5]): 3.1 mg kg-1 5day-1 | IC50 [1]: 9.4 nM | Dose (Mus musculus [11]): 380 mg/kg

CCN(CC)CCCC(C)Nc1ccnc2cc(Cl)ccc12 (stereo not given) [CHLOROQUINE]
ED50 (Mus musculus [2]): 1.9 mg kg-1 5day-1 | ED90 (Mus musculus [2]): 2.3 mg kg-1 5day-1 | ED50 (Mus musculus [4]): 1 mg kg-1 5day-1 | ED90 (Mus musculus [4]): 1.2 mg kg-1 5day-1 | ED50 (Mus musculus [5]): 2.4 mg kg-1 5day-1 | ED90 (Mus musculus [5]): 56 mg kg-1 5day-1

CC1(O)C2CC(CC1OC(=O)c1ccccc1)[C@@](C)(CS(=O)(=O)c1ccccc1)OO2 (stereo not given in full)
IC50 [1]: 170 nM

CCOC(=O)C(=O)OC1(C)CCC2CC1OO[C@]2(C)CS(=O)(=O)c1ccccc1 (stereo not given in full)
IC50 [1]: 140 nM

CC1(O)CCC2CC1OO[C@@]2(C)CSC(c1ccccc1)(c1ccccc1)c1ccccc1 (stereo not given in full)
IC50 [1]: 150 nM

CC(=O)OC1(C)CCC2CC1OO[C@]2(C)C[S+]([O-])c1ccccc1 (stereo not given in full)
IC50 [1]: 40 nM and 14 nM

CC(=O)OC1(C)CCC2CC1OO[C@@]2(C)CS(=O)(=O)c1ccccc1 (stereo in doubt; 39a)
ED50 (Mus musculus [4]): 3.7 mg kg-1 5day-1 | ED90 (Mus musculus [4]): 7.3 mg kg-1 5day-1 | ED50 (Mus musculus [5]): 12.5 mg kg-1 5day-1 | ED90 (Mus musculus [5]): 28 mg kg-1 5day-1 | IC50 [1]: 17 nM

CC1(O)C2CC(C[C@H]1OC(=O)c1ccccc1)[C@](C)(CS(=O)(=O)c1ccccc1)OO2 (stereo not given in full)
IC50 [1]: 2500 nM

CC(=O)CC(=O)OC1(C)CCC2CC1OO[C@]2(C)CS(=O)(=O)c1ccccc1 (stereo not given in full)
IC50 [1]: 73 nM

CC(=O)OC1(C)CCC2CC1OO[C@@]2(C)C[S+]([O-])c1ccccc1 (stereo not given in full)
IC50 [1]: 62 nM and 54 nM

CC1(O)CCC2CC1OO[C@@]2(C)CS(=O)(=O)c1ccccc1 (stereo in doubt; 26b)
IC50 [1]: 95 nM

COC(=O)CS(=O)(=O)C[C@@]1(C)OOC2CC1CCC2(C)O (stereo not given in full)
IC50 [1]: > 2500 nM

C[C@@H]1[C@H](OCc2ccc(C(=O)O)cc2)O[C@@H]2O[C@@]3(C)CC[C@@H]4[C@@H](C)CC[C@@H]1[C@]24OO3 [ARTELINIC ACID]
ED50 (Mus musculus [4]): 6.6 mg kg-1 5day-1 | ED90 (Mus musculus [4]): 14 mg kg-1 5day-1

CC1(O)C2CC(CC1OC(=O)c1ccccc1)[C@](C)(CS(=O)(=O)c1ccccc1)OO2 (stereo not given in full)
IC50 [1]: > 2500 nM

CC1(O)C2CC(C[C@H]1OC(=O)c1ccccc1)[C@@](C)(CS(=O)(=O)c1ccccc1)OO2 (stereo not given in full)
IC50 [1]: 815 nM

CC1CCC2CC1OO[C@]2(C)CS(=O)(=O)c1ccccc1 (stereo not given in full)
IC50 [1]: 24 nM

CC1(O)C2CC(C[C@H]1O)[C@@](C)(CS(=O)(=O)c1ccccc1)OO2 (stereo not given in full)
IC50 [1]: > 2500 nM

CC1(O)CCC2CC1OO[C@]2(C)C[S+]([O-])c1ccccc1 (stereo not given in full)
IC50 [1]: 820 nM

CC(C)=CCOC1(C)CCC2CC1OO[C@@]2(C)CS(=O)(=O)c1ccccc1 (stereo not given in full)
IC50 [1]: 35 nM

CCCCS(=O)(=O)C[C@@]1(C)OOC2CC1CC(OC(=O)c1ccccc1)C2(C)O (stereo not given in full)
IC50 [1]: 500 nM

C[C@@H]1C(=O)C[C@H]2C[C@@H]1OO[C@@]2(C)/C=C\c1ccc(C(F)(F)F)cc1C(F)(F)F [ARTEFLENE]
ED50 (Mus musculus [2]): 10.4 mg kg-1 5day-1 | ED90 (Mus musculus [2]): 18 mg kg-1 5day-1 | ED50 (Mus musculus [4]): 2.7 mg kg-1 5day-1 | ED90 (Mus musculus [4]): 3.9 mg kg-1 5day-1 | IC50 [1]: 71 nM

CC(=O)OC1(C)CCC2CC1OO[C@]2(C)CS(=O)(=O)c1ccccc1 (stereo in doubt; 45c)
IC50 [1]: 270 nM

CC1(O)CCC2CC1OO[C@@]2(C)C[S+]([O-])c1ccccc1 (stereo not given in full)
IC50 [1]: 150 nM

COC(=O)CS(=O)(=O)C[C@]1(C)OOC2CC1CCC2(C)O (stereo not given in full)
IC50 [1]: > 2500 nM

CC1(OCc2ccccc2)CCC2CC1OO[C@@]2(C)CS(=O)(=O)c1ccccc1 (stereo not given in full)
ED50 (Mus musculus [2]): 10.5 mg kg-1 5day-1 | ED90 (Mus musculus [2]): 115 mg kg-1 5day-1 | ED50 (Mus musculus [4]): 0.8 mg kg-1 5day-1 | ED90 (Mus musculus [4]): 1.7 mg kg-1 5day-1 | ED50 (Mus musculus [5]): 1.3 mg kg-1 5day-1 | ED90 (Mus musculus [5]): 3.8 mg kg-1 5day-1 | IC50 [1]: 6.5 nM | Dose (Mus musculus [11]): 380 mg/kg

CC1=CCC2CC1OO[C@@]2(C)CS(=O)(=O)c1ccccc1 (stereo not given in full)
IC50 [1]: 360 nM

CCCCS(=O)(=O)C[C@]1(C)OOC2CC1CC(OC(=O)c1ccccc1)C2(C)O (stereo not given in full)
IC50 [1]: 2500 nM

CC1(O)CCC2CC1OO[C@]2(C)CS(=O)(=O)c1ccccc1 (stereo in doubt; 26a)
IC50 [1]: 120 nM

CC1CCC2CC1OO[C@@]2(C)CS(=O)(=O)c1ccccc1 (stereo not given in full)
IC50 [1]: 17 nM
